Blank lines part the entries; values can stand above or below the compound they belong to. Active and inactive are the calls of the source. The rule behind the calls is not given here.
Assays:
Neutrophil collagenase [1] = biological target: T1, Neutrophil collagenase (Homo sapiens, UniProt P22894); experiment: Inhibition of MMP8 (unknown origin) using fTHP-15 as substrate preincubated for 30 mins followed by substrate addition measured immediately by fluorescence assay
[2] = biological target: Matrix metalloproteinase-9 (Homo sapiens, UniProt P14780); experiment: Inhibition of MMP9 (unknown origin) using fTHP-15 as substrate preincubated for 30 mins followed by substrate addition measured immediately by fluorescence assay
[3] = biological target: T2, 72 kDa type IV collagenase (Homo sapiens, UniProt P08253); experiment: Inhibition of recombinant human MMP2 expressed in mouse NSO cells using fTHP-15 as substrate preincubated for 30 mins followed by substrate addition measured immediately by fluorescence assay
[4] = biological target: Matrix metalloproteinase-14 (Homo sapiens, UniProt P50281); experiment: Inhibition of recombinant human MMP14 using fTHP-15 as substrate preincubated for 30 mins followed by substrate addition measured immediately by fluorescence assay
[5] = biological target: T2, 72 kDa type IV collagenase; experiment: Inhibition of recombinant human MMP2 expressed in mouse NSO cells at 200 nM using fTHP-15 as substrate preincubated for 30 mins followed by substrate addition measured immediately by fluorescence assay
Procedure, shortened: (§1)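 Each enzyme was activated per the supplier's protocol and diluted in EAB (50 mM Tris·HCl pH 7.5, 100 mM NaCl, 10 mM CaCl2, 0.05% Brij-35). Compound was tested at a single 200 nM and preincubated with enzyme for 30 min at 25 °C. Adding fTHP-15 started the reaction, with fluorescence read immediately. Inhibition was scored as percent substrate-to-product conversion after 30 min.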

Collagenase 3 [6] = biological target: T3, Collagenase 3 (Homo sapiens, UniProt P45452); experiment: Inhibition of full length recombinant human MMP13 expressed in mouse NSO cells using fTHP-15 as substrate preincubated for 30 mins followed by substrate addition measured immediately by fluorescence assay
Neutrophil collagenase [7] = biological target: T1, Neutrophil collagenase; experiment: Inhibition of MMP8 (unknown origin) at 200 nM using fTHP-15 as substrate preincubated for 30 mins followed by substrate addition measured immediately by fluorescence assay; procedure, shortened: as §1
[8] = biological target: Cathepsin S (Homo sapiens) (UniProt P25774); experiment: Inhibition of cathepsin-S (unknown origin) at 1 uM relative to control
Cathepsin S (Homo sapiens), sequence (P25774 115-331 limits assumed): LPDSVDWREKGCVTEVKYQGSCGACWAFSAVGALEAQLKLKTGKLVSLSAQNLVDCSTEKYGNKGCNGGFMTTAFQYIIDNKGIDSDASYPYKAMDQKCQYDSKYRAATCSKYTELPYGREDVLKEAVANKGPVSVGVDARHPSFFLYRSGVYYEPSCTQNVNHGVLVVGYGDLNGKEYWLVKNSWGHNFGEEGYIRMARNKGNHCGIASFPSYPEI

[9] = biological target: Cathepsin K (Homo sapiens) (UniProt P43235); experiment: Inhibition of cathepsin-K (unknown origin) at 1 uM relative to control
[10] = biological target: Neprilysin (Homo sapiens) (UniProt P08473); experiment: Inhibition of neprilysin (unknown origin) at 1 uM relative to control
Neprilysin (Homo sapiens), sequence (P08473 whole entry): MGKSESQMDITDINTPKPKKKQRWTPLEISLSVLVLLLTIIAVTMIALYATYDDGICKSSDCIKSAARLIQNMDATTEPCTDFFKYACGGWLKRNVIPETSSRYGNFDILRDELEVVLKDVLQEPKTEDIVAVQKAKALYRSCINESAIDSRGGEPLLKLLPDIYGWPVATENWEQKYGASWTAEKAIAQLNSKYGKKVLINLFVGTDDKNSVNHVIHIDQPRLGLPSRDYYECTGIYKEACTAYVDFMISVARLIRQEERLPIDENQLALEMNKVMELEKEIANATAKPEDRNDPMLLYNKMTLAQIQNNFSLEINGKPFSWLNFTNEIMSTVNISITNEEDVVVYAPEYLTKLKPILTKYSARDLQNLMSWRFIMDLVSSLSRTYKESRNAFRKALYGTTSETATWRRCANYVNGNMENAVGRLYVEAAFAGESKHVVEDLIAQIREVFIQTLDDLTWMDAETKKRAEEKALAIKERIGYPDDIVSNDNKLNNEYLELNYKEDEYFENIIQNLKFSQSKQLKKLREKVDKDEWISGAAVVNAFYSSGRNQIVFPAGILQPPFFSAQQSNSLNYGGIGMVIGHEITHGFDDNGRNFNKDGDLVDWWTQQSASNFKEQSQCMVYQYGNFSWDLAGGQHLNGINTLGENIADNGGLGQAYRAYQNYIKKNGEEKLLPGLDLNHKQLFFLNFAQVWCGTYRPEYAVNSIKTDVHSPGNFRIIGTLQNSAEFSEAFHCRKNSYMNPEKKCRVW

Furin (Homo sapiens) = Furin (Homo sapiens) (UniProt P09958); experiment: Inhibition of furin (unknown origin) at 1 uM relative to control
Furin (Homo sapiens), sequence (P09958 whole entry): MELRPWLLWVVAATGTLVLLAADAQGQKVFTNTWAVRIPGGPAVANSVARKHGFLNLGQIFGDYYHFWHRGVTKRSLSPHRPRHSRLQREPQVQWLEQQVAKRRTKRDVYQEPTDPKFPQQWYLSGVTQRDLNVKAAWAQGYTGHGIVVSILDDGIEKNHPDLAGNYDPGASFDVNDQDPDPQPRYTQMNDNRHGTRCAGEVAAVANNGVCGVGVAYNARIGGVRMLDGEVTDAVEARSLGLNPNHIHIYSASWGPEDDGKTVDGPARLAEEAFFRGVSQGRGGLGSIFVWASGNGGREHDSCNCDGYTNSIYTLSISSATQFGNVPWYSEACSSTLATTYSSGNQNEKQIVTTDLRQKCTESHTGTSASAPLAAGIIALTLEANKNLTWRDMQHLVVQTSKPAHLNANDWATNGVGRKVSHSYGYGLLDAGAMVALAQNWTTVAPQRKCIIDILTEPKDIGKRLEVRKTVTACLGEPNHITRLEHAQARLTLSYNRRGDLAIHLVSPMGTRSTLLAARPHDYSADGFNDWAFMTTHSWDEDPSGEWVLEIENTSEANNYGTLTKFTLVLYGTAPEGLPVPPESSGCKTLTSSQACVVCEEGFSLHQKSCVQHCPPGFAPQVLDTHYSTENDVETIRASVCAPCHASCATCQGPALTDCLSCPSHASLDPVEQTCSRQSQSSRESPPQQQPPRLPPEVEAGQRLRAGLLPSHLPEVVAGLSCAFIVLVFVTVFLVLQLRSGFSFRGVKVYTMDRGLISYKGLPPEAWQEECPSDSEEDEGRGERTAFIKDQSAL

Caspase-5 (Homo sapiens) = Caspase-5 (Homo sapiens) (UniProt P51878); experiment: Inhibition of caspase5 (unknown origin) at 1 uM relative to control
Caspase-5 (Homo sapiens), sequence (P51878 137-327 limits assumed): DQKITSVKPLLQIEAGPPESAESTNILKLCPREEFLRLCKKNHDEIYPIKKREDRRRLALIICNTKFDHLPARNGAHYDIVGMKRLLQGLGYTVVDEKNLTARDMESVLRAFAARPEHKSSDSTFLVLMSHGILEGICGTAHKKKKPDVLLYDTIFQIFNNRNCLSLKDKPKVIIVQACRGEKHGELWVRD
Caspase-5 (Homo sapiens), sequence (P51878 347-434 limits assumed): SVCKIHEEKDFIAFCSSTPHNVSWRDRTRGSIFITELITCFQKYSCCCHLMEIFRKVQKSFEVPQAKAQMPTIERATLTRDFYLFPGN

[11] = biological target: Insulin-degrading enzyme (Homo sapiens) (UniProt P14735); experiment: Inhibition of IDE (unknown origin) at 1 uM relative to control
Caspase-3 (Homo sapiens) = Caspase-3 (Homo sapiens) (UniProt P42574); experiment: Inhibition of caspase3 (unknown origin) at 1 uM relative to control
Caspase-3 (Homo sapiens), sequence (P42574 29-175 limits assumed): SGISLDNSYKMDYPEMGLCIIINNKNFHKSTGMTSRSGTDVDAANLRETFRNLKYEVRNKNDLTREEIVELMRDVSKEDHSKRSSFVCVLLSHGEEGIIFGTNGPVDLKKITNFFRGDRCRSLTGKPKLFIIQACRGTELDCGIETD
Caspase-3 (Homo sapiens), sequence (P42574 176-277 limits assumed): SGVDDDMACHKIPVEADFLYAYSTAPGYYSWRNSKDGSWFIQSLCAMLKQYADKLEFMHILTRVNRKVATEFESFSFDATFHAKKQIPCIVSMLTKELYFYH

Caspase-2 (Homo sapiens) = Caspase-2 (Homo sapiens) (UniProt P42575); experiment: Inhibition of caspase2 (unknown origin) at 1 uM relative to control
Caspase-2 (Homo sapiens), sequence (P42575 170-325 limits assumed): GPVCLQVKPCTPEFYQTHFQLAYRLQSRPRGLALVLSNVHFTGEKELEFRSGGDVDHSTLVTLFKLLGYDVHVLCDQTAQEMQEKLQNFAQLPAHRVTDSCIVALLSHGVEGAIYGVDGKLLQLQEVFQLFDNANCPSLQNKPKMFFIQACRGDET
Caspase-2 (Homo sapiens), sequence (P42575 334-452 limits assumed): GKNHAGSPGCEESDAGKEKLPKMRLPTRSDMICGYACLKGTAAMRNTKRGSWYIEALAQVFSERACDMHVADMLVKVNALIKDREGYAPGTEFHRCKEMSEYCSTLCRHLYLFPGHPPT

[12] = biological target: Angiotensin-converting enzyme (Homo sapiens) (UniProt P12821); experiment: Inhibition of ACE (unknown origin) at 1 uM relative to control
[13] = biological target: Coagulation factor X (Homo sapiens) (UniProt P00742); experiment: Inhibition of factor10a (unknown origin) at 1 uM relative to control
Coagulation factor X (Homo sapiens), sequence (P00742 41-179 limits assumed): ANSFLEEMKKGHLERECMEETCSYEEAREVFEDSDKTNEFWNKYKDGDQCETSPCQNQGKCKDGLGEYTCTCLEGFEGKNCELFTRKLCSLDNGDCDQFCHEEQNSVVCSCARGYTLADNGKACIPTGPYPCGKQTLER
Coagulation factor X (Homo sapiens), sequence (P00742 235-488 limits assumed): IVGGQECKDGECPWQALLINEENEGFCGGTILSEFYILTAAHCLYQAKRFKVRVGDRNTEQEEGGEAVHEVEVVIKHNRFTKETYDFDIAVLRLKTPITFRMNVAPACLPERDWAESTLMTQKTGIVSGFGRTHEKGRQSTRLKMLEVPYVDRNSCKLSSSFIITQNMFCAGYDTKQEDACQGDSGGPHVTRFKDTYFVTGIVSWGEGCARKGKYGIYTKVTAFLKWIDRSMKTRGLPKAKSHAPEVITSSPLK

[14] = biological target: Disintegrin and metalloproteinase domain-containing protein 10 (Homo sapiens) (UniProt O14672); experiment: Inhibition of ADAM10 (unknown origin) at 1 uM relative to control
[15] = biological target: Disintegrin and metalloproteinase domain-containing protein 17 (Homo sapiens) (UniProt P78536); experiment: Inhibition of TACE (unknown origin) at 1 uM relative to control
[16] = biological target: Prothrombin (Homo sapiens) (UniProt P00734); experiment: Inhibition of thrombin (unknown origin) at 1 uM relative to control
[17] = biological target: Matrilysin (Homo sapiens) (UniProt P09237); experiment: Inhibition of MMP7 (unknown origin) at 1 uM relative to control
Matrilysin (Homo sapiens), sequence (P09237 whole entry): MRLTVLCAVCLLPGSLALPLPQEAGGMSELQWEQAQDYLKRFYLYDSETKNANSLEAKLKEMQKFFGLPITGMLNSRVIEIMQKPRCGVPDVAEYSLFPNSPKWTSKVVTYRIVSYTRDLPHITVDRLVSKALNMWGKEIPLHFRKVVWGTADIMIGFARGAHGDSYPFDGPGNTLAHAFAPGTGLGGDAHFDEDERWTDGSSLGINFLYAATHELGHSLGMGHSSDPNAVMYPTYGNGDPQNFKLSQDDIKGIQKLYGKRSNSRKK

Caspase-6 (Homo sapiens) = Caspase-6 (Homo sapiens) (UniProt P55212); experiment: Inhibition of caspase6 (unknown origin) at 1 uM relative to control
Caspase-6 (Homo sapiens), sequence (P55212 24-179 limits assumed): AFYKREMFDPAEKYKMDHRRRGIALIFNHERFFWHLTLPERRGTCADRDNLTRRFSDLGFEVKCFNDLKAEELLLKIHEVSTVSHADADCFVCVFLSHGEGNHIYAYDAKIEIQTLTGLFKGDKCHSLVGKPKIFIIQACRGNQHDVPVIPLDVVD
Caspase-6 (Homo sapiens), sequence (P55212 194-293 limits assumed): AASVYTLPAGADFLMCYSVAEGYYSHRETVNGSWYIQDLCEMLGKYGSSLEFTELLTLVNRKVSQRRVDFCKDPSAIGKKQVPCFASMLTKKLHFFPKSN

Caspase-1 (Homo sapiens) = Caspase-1 (Homo sapiens) (UniProt P29466); experiment: Inhibition of caspase1 (unknown origin) at 1 uM relative to control
Caspase-1 (Homo sapiens), sequence (P29466 120-297 limits assumed): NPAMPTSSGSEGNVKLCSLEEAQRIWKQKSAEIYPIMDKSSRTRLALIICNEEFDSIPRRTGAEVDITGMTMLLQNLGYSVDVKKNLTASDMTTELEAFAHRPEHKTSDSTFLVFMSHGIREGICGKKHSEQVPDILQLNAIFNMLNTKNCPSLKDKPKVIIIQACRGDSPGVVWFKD
Caspase-1 (Homo sapiens), sequence (P29466 317-404 limits assumed): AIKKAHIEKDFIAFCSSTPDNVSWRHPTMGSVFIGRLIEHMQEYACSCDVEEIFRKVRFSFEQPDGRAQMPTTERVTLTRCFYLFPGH

Caspase-7 (Homo sapiens) = Caspase-7 (Homo sapiens) (UniProt P55210); experiment: Inhibition of caspase7 (unknown origin) at 1 uM relative to control
[18] = biological target: Angiotensin-converting enzyme 2 (Homo sapiens) (UniProt Q9BYF1); experiment: Inhibition of ACE2 (unknown origin) at 1 uM relative to control
[19] = biological target: Procathepsin L (Homo sapiens) (UniProt P07711); experiment: Inhibition of cathepsin-L (unknown origin) at 1 uM relative to control
[20] = biological target: Cathepsin D (Homo sapiens) (UniProt P07339); experiment: Inhibition of cathepsin-D (unknown origin) at 1 uM relative to control
Cathepsin D (Homo sapiens), sequence (P07339 65-162 limits assumed): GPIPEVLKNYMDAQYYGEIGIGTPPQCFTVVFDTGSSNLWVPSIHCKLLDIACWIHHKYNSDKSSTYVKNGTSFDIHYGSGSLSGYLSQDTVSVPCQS
Cathepsin D (Homo sapiens), sequence (P07339 169-412 limits assumed): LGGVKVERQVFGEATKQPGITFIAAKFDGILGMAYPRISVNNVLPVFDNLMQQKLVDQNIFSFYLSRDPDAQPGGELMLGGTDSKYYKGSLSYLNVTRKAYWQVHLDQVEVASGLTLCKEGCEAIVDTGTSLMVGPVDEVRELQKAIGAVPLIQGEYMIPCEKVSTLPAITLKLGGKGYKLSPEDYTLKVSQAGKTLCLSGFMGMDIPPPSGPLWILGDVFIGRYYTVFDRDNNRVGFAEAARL

[21] = biological target: Urokinase-type plasminogen activator (Homo sapiens) (UniProt P00749); experiment: Inhibition of uPA (unknown origin) at 1 uM relative to control
[22] = biological target: Beta-secretase 1 (Homo sapiens) (UniProt P56817); experiment: Inhibition of BACE1 (unknown origin) at 1 uM relative to control
Beta-secretase 1 (Homo sapiens), sequence (P56817 whole entry): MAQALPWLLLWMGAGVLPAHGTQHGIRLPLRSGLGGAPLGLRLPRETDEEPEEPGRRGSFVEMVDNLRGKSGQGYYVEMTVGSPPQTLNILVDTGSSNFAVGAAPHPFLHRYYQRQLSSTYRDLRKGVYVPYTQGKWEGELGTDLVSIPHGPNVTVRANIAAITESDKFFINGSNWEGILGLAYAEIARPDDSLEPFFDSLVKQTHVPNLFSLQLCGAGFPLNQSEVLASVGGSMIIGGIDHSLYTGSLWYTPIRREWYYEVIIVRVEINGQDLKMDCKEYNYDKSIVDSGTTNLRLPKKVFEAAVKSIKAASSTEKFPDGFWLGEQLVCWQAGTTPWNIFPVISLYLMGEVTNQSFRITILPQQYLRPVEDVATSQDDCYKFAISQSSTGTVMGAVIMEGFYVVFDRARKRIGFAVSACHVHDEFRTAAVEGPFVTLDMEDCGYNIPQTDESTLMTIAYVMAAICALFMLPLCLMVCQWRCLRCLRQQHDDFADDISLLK

Collagenase 3 [23] = biological target: T3, Collagenase 3; experiment: Inhibition of full length recombinant human MMP13 expressed in mouse NSO cells using varying levels of fTHP-15 as substrate preincubated for 30 mins followed by substrate addition measured immediately by Lineweaver-Burk plot analysis

IC50 (Neutrophil collagenase [1]): > 5 µM
IC50 [2]: > 10 µM
IC50 [3]: > 5 µM
IC50 [4]: > 10 µM
Compound: O=c1[nH]c(SCc2ccc(-c3ccc(S(=O)(=O)NCCO)cc3)cc2)nc2c1CCC2

inhibition [5]: Active
IC50 (Collagenase 3 [6]): 0.0094 µM
inhibition (Neutrophil collagenase [7]): Active
Compound: CNC(=O)[C@@H](NC(=O)c1ccc(-c2ccc(CSc3nc4c(c(=O)[nH]3)CCC4)cc2)o1)C(C)C

inhibition [8]: 2%
inhibition [9]: 2%
inhibition [10]: -6%
inhibition (Furin (Homo sapiens)): 0%
inhibition (Caspase-5 (Homo sapiens)): 0%
inhibition [11]: 0%
inhibition (Caspase-3 (Homo sapiens)): 0%
inhibition (Caspase-2 (Homo sapiens)): 0%
inhibition [12]: 0%
inhibition [13]: 0%
inhibition [14]: 0%
inhibition [15]: -3%
inhibition [16]: -8%
inhibition [17]: 4%
inhibition (Caspase-6 (Homo sapiens)): 0%
inhibition (Caspase-1 (Homo sapiens)): 0%
inhibition (Caspase-7 (Homo sapiens)): 8%
inhibition [18]: 0%
inhibition [19]: 7%
inhibition [20]: 0%
inhibition [21]: 1%
inhibition [22]: 0%
Compound: CNC(=O)[C@@H](NC(=O)c1ccc(-c2ccc(CSc3nc4c(c(=O)[nH]3)CCC4)c(F)c2)o1)C(C)C

Ki (Collagenase 3 [23]): 0.8 µM
Compound: Cc1ccc(CSc2nc(O)c3c(n2)CCC3)cc1

IC50 (Collagenase 3 [6]): 0.007 µM
Compound: CC(C)[C@@H](NS(=O)(=O)c1ccc(-c2ccc(CSc3nc4c(c(=O)[nH]3)CCC4)cc2)cc1)C(=O)O

IC50 (Collagenase 3 [6]): 0.356 µM
Compound: CNC(=O)[C@H](NC(=O)c1ccc(-c2ccc(CSc3nc4c(c(=O)[nH]3)CCC4)cc2)o1)C(C)C

inhibition [8]: 12%
inhibition [9]: 0%
inhibition [10]: 3%
inhibition (Furin (Homo sapiens)): 0%
inhibition (Caspase-5 (Homo sapiens)): 0%
inhibition [11]: 0%
inhibition (Caspase-3 (Homo sapiens)): 0%
inhibition (Caspase-2 (Homo sapiens)): 0%
inhibition [12]: 7%
inhibition [13]: 3%
inhibition [14]: 0%
inhibition [15]: 4%
inhibition [16]: -3%
inhibition [17]: 7%
inhibition (Caspase-6 (Homo sapiens)): 0%
inhibition (Caspase-1 (Homo sapiens)): 1%
inhibition (Caspase-7 (Homo sapiens)): 1%
inhibition [18]: 1%
inhibition [19]: 9%
inhibition [20]: 3%
inhibition [21]: 3%
inhibition [22]: 1%
Compound: NCCNS(=O)(=O)c1ccc(-c2ccc(CSc3nc4c(c(=O)[nH]3)CCC4)cc2)cc1
